Measurements pooled from the literature.
Compare with care: the assays were run in different laboratories.
Mode: inhibitor
HDAC4: Histone deacetylase 4 (HDAC4, Homo sapiens, UniProt P56524)
BLK: Tyrosine-protein kinase Blk (BLK, Homo sapiens, UniProt P51451)
SLCO1B3 S112A: Solute carrier organic anion transporter family member 1B3 (SLCO1B3, Homo sapiens, UniProt Q9NPD5, S112A)
VCP: Transitional endoplasmic reticulum ATPase (VCP, Homo sapiens, UniProt P55072)
SLCO1B3: Solute carrier organic anion transporter family member 1B3 (SLCO1B3, Homo sapiens, UniProt Q9NPD5)
P4HB: Protein disulfide-isomerase (P4HB, Homo sapiens, UniProt P07237)

COc1ccc(N(Cc2csc(-c3ccc(C)cc3)n2)C(=O)CCCCCC(=O)NO)cc1  IC50 (HDAC4; enzyme activity): > 10000 nM
CC(C)(/C=C(\C#N)C(=O)N1CCC[C@@H](n2nc(-c3ccc(Oc4ccccc4)cc3F)c3c(N)ncnc32)C1)N1CCN(C2COC2)CC1  IC50 (BLK; enzyme activity): 0.376 nM
COc1cccc2c1C(=O)c1c(O)c3c(c(O)c1C2=O)C[C@@](O)(C(=O)CO)C[C@@H]3O[C@H]1C[C@H](N)[C@H](O)[C@H](C)O1  IC50 (SLCO1B3 S112A; transporter uptake; radiometric; 2 min): > 100000 nM
O=C(NO)c1ccc(Cn2cnc3c(Nc4cccc([N+](=O)[O-])c4)ncnc32)cc1  IC50 (HDAC4; enzyme activity): 531 nM
Oc1ccc(-c2nc(-c3ccncc3)c(-c3ccc(F)cc3)[nH]2)cc1  IC50 (Tau-tubulin kinase 2 (TTBK2, Homo sapiens, UniProt Q6IQ55); enzyme activity): 3620 nM
COc1ccc(N(Cc2csc(-c3ccccc3)n2)C(=O)CCCCCC(=O)NO)cc1  IC50 (HDAC4; enzyme activity): > 10000 nM
Cc1cc2c(C(N)=O)cncc2n1-c1nc2c(c(NCc3ccccc3)n1)CCCN2  IC50 (VCP; enzyme activity; ADP detection): 82 nM
CC(C)n1c(/C=C/C(O)CC(O)CC(=O)O)c(-c2ccc(F)cc2)c2ccccc21 (centres unmarked)  IC50 (SLCO1B3; transporter uptake; radiometric; 2 min): 109 nM
NC/C(=C\F)COc1cccc(Cn2c(=S)[nH]c(=O)c3[nH]cnc32)c1  IC50 (Lactoperoxidase (LPO, Bos taurus, UniProt P80025); enzyme activity): 7500 nM
Nc1cnccc1Nc1ccc(Cl)c(Cl)c1  IC50 (G/T mismatch-specific thymine DNA glycosylase (TDG, Homo sapiens, UniProt Q13569); enzyme activity): > 100000 nM
Cc1cc2c(C(N)=O)cccc2n1-c1nc2c(c(NCc3cccnc3)n1)CCCN2  IC50 (VCP; enzyme activity; ADP detection): 115 nM
O=C(OC[C@H]1O[C@@H](OC(=O)c2cc(O)c(O)c(O)c2)[C@H](OC(=O)c2cc(O)c(O)c(O)c2)[C@@H](OC(=O)c2cc(O)c(O)c(O)c2)[C@@H]1OC(=O)c1cc(O)c(O)c(O)c1)c1cc(O)c(O)c(O)c1  IC50 (P4HB; enzyme activity; fluorescence): 2900 nM
Cc1cc2c(C(N)=O)cccc2n1-c1nc2c(c(NCc3cccc(O)c3)n1)CCCN2  IC50 (VCP; enzyme activity; ADP detection): 14 nM
CC#CC(=O)N[C@H]1CCCN(c2c(F)cc(C(N)=O)c3[nH]c(C)c(C)c23)C1  IC50 (BLK; enzyme activity): 6.92 nM
Cc1cc2c(C(N)=O)cccc2n1-c1nc2c(c(NCc3ccncc3)n1)CCCN2  IC50 (VCP; enzyme activity; ADP detection): 381 nM
CCc1oc2cc(F)ccc2c1C(=O)c1cc(Br)c(O)c(Br)c1  IC50 (Solute carrier family 2, facilitated glucose transporter member 9 (SLC2A9, Homo sapiens, UniProt Q9NRM0); transporter uptake; oocytes): 30400 nM
Cc1cc(O)c(-c2ccc([C@@H](C)CN(C)C)cc2)c2c1[nH]c(=O)c1sccc12  IC50 (Cyclin-dependent kinase 13, with cyclin K (CDK13, Homo sapiens, UniProt Q14004); enzyme activity): > 1000 nM
O=C(O[C@@H]1[C@@H](O)[C@H](Oc2cc(O)c3c(c2)O[C@H](c2ccccc2)CC3=O)O[C@@H]2COC(=O)c3cc(O)c(O)c(O)c3-c3c(cc(O)c(O)c3O)C(=O)O[C@@H]12)c1cc(O)c(O)c(O)c1  IC50 (Protein disulfide-isomerase A4 (PDIA4, Homo sapiens, UniProt P13667); enzyme activity; fluorescence): 7800 nM
CCc1oc2ccccc2c1C(=O)c1cc(Br)c(O)c(Br)c1  IC50 (SLCO1B3; transporter uptake; radiometric; oocytes): 25300 nM
O=C(O[C@@H]1Cc2c(O)cc(O)cc2O[C@@H]1c1ccc(O)c(O)c1)c1cc(O)c(O)c(O)c1  IC50 (P4HB; enzyme activity; fluorescence): > 500000 nM
CC(=O)O[C@H]1C(=O)[C@@]2(C)[C@H]([C@H](OC(=O)c3ccccc3)[C@]3(O)C[C@H](OC(=O)[C@H](O)[C@@H](NC(=O)c4ccccc4)c4ccccc4)C(C)=C1C3(C)C)[C@]1(OC(C)=O)CO[C@@H]1C[C@@H]2O  IC50 (SLCO1B3 S112A; transporter uptake; radiometric; 2 min): 87700 nM
CONC(=O)c1cccc2c1cc(C)n2-c1nc2c(c(NCc3ccccc3)n1)CCCN2  IC50 (VCP; enzyme activity; ADP detection): 26 nM
O=C(O[C@@H]1Cc2c(O)cc(O)cc2O[C@@H]1c1cc(O)c(O)c(O)c1)c1cc(O)c(O)c(O)c1  IC50 (P4HB; enzyme activity; fluorescence): 243000 nM
CONC(=O)Cc1c(C)n(-c2nc3c(c(NCc4ccccc4)n2)CCCN3)c2ccccc12  IC50 (VCP; enzyme activity; ADP detection): 177 nM
CN(Cc1cnc2nc(N)nc(N)c2n1)c1ccc(C(=O)N[C@@H](CCC(=O)O)C(=O)O)cc1  IC50 (SLCO1B3 S112A; transporter uptake; radiometric; 2 min): > 100000 nM
CC#CC(=O)N1CCC[C@H]1c1nc(-c2ccc(C(=O)Nc3ccccn3)cc2)c2c(N)nccn12  IC50 (BLK; enzyme activity): 4220 nM
